# Assay outcomes: PubChem BioAssay, several laboratories
# Only some compounds are listed: those with a hit (about 4.1% of all), similar ones and a draw of the others.
# KCNK9 block – human KCNK9 channel inhibition | hit rate 1.2% among 310,000 | HEK293 KCNK9, FluxOR thallium flux fluorescence; active compounds read low | B-score at 10 µM | Q9NPC2;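 active = ratio B-score over 3 SD below the library mean, with starting fluorescence within 5 SD of its mean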;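 also: negative B-score means less thallium flux so channel inhibition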
# Target sequence (Q9NPC2 whole entry, looked up): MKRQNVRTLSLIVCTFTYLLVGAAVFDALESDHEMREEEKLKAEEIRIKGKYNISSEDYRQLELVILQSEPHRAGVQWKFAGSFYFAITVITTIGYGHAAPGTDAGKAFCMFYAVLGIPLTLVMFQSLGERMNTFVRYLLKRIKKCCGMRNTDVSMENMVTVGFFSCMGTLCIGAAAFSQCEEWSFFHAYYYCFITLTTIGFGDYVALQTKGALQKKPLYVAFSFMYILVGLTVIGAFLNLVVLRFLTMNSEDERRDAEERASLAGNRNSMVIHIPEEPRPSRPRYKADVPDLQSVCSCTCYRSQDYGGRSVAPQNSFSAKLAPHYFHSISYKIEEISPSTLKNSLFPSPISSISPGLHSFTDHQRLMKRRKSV
# KCNQ1 pot – human KCNQ1 channel potentiation or activation | B-score at 10 µM | hit rate 0.35% among 310,000 | CHO-K1 KCNQ1, thallium flux FluxOR fluorescence; active compounds read high;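 active = fluorescence ratio B-score, a plate-corrected score, at least three library SD, with initial intensity B-score within 5 SD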
#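 System: Stable KCNQ1 CHO-K1 line | Incubation: 90 min dye loading and 20 min compound exposure, both at room temperature | Measure: Ratio B score | Medium: Assay buffer for compound exposure, DMSO matched across wells | Compound dosing: Single-concentration screen | Probe or stimulus: K+/Tl+ depolarizing stimulus | Measured by: Kinetic FluxOR fluorescence, 10 s baseline plus 110 s post-stimulus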
# hERG protect – compounds protecting human hERG from proarrhythmic drug block; CHO-hERG, FluxOR thallium flux, dofetilide IC70 present; AID 1511; activation (rescue from dofetilide block), less the hit threshold, % at 10 µM; hit rate 0.51% among 310,000;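 active = activation above the mean of controls blocked by dofetilide plus 5 SD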;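 also: thallium influx through hERG after potassium depolarization seen as dye fluorescence rise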
# Cl transport mod – modulators of human KCC2 chloride dependent transport; Q9H2X9; KCC2 cells, thallium flux FluoZin-2 fluorescence; B-score of Tl+ flux slope (higher = more flux/activation; lower = inhibition) at 10 µM; hit rate 2.2% among 190,000; AID 1456;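 active = thallium flux slope and its plate-corrected score both differing from the plate sample mean at a set confidence after two filtering rounds, in either direction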;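 also: slope of fluorescence scaled to starting intensity during 10 to 20 s after thallium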
# KCNQ1 inh – blocks the human KCNQ1 potassium channel | P51787 | CHO-K1 KCNQ1, FluxOR thallium flux fluorescence; active compounds read high | B-score at 10 µM | hit rate 1.3% among 310,000 | AID 2642;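 active = compounds whose thallium flux B-score, printed positive for inhibition, exceeds three library SD while starting fluorescence stays within three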;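 also: channel opened by potassium depolarization with thallium stimulus after 20 min compound exposure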
# KCNK3 block – human KCNK3 channel inhibition, primary screen. O14649. CHO-KCNK3 thallium flux, FluxOR fluorescence; active compounds read low. B-score at 10 µM. hit rate 0.84% among 340,000;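 active = B-score under library mean minus 4 SD, starting fluorescence ratio at most library mean plus 5 SD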;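 also: more negative B-score means stronger inhibition of thallium flux through KCNK3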
# KCC2 sec1 – confirmation of human KCC2 transport modulators; hit rate 15% among 3,700; AID 1713; normalised thallium flux (F/F0 slope) at 10 µM; shares compounds with Cl transport mod; HEK293-KCC2, thallium flux, FluoZin2 fluorescence; active compounds read high;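 active = thallium flux slope above the same plate's solvent-only control mean plus 3 SD; inconclusive = the two replicate wells disagree; inactive = no significant difference from solvent-only control wells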
# KCC2 bumet counter – thallium flux despite bumetanide block in KCC2 cells, secondary assay 3; shares compounds with Cl transport mod; HEK293-KCC2 + bumetanide/ouabain, thallium flux FluoZin2; active compounds read high; normalized thallium flux at 10 µM; hit rate 49% among 3,700;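 active = thallium entry rate above the same plate's blocked-transporter control wells by more than 3 SD; inconclusive = the two repeat wells disagree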;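 also: raw slope of fluorescence over initial fluorescence between 10 and 20 s after thallium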
# KCC2 secondary2 – confirmation of human KCC2 transport modulators. shares compounds with Cl transport mod. HEK293-KCC2, thallium flux FluoZin2 fluorescence; actives lie on both sides; F/F0 rise rate, 10–20 s post-thallium. normalized thallium flux at 10 µM. hit rate 23% among 3,700. AID 1715;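 active = thallium flux slope more than 3 SD above or below the plate's solvent-only control mean, mostly below; inconclusive = the two repeat wells disagreed; inactive = no significant shift from solvent-only controls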;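 also: raw slope with 0.1% DMSO as baseline and bumetanide as block control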
# HEK counter1 – acts in parental HEK cells, KCC2 counter-screen; shares compounds with Cl transport mod; HEK293 parental cells, thallium flux FluoZin2, ouabain; baseline-ratio fluorescence slope, 10–20 s after thallium; thallium flux rate (normalised fluorescence) at 10 µM; hit rate 46% among 3,700;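 active = thallium flux rate significantly above the same plate's solvent-only control wells, beyond their mean plus 3 SD; inconclusive = the two replicate wells gave conflicting results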
# KCC2 retest ouab – modulates human KCC2 on retest with ouabain | AID 1717 | hit rate 48% among 3,700 | raw Tl+ flux slope (below DMSO = inhibition, above = activation) at 10 µM | shares compounds with Cl transport mod | HEK293-KCC2, thallium flux FluoZin2 fluorescence; bidirectional: low = inhibitor, high = activator;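 active = thallium flux slope beyond 3 SD from same-plate DMSO control mean in most replicates, usually higher, sometimes lower; inconclusive = repeat tests gave conflicting results; inactive = no significant difference from controls in most replicates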;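 also: slope of initial-normalized fluorescence between seconds 10 and 20 after thallium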
# HEK counter2 – parental HEK flux effect, counter-screen 2 | HEK293 parental, thallium flux FluoZin-2 fluorescence slope | hit rate 33% among 3,700 | shares compounds with Cl transport mod | thallium flux slope at 10 µM;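 active = thallium flux slope above the same plate's solvent-control mean plus 3 SD in both duplicate wells; inconclusive = duplicate wells that disagreed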;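 also: run without ouabain in cells lacking the KCC2 cotransporter; slope of fluorescence scaled to its starting value between 10 and 20 s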
# Active calls of the source: *; i = inactive; ? = inconclusive; / = not tested or not shown.
SMILES,KCNK9 block,KCNQ1 pot,hERG protect,Cl transport mod,KCNQ1 inh,KCNK3 block,KCC2 sec1,KCC2 bumet counter,KCC2 secondary2,HEK counter1,KCC2 retest ouab,HEK counter2
Cc1ccc(C(=O)N2CCCC2)cc1Br,i,i,-8,-3.1*,i,i,0.0096,?,0.034,0.0077,0.021,0.011
COCCCNC(=O)/C(C#N)=c1\s/c(=C\c2ccccc2OC(F)F)c(=O)n1CCCOC,i,i,-6,-0.54,i,i,/,/,/,/,/,/
CC(=O)c1ccc(N2CCN(S(=O)(=O)c3csc(C(N)=O)c3)CC2)cc1,i,i,-5,/,i,i,/,/,/,/,/,/
Cc1cc(C(=O)CSc2nc(N)cc(=O)[nH]2)c(C)n1CCc1ccc(F)cc1,i,i,-8,-4.2*,i,i,0.0092,0.0051,0.033,0.0074,0.018,0.011
CCOC(=O)C1=C(NC(=S)NC(=O)c2ccccc2)c2ccccc2CC1(C)CC (stereo not drawn),i,i,-11,5.6*,i,i,?,0.033*,0.036,0.015*,?,0.011
O=C(Nc1nc2c(Br)cc(Br)cc2c(=O)s1)C1CCC1,i,i,5.9*,9.9*,i,i,0.024*,0.041*,0.034,0.027*,0.044*,0.015*
O=C(Nc1nc2ccc(S(=O)(=O)N3CCCCC3)cc2s1)c1ccncc1,i,i,-8,-6.2*,i,i,0.0068,0.0048,0.032,0.0071,0.02,0.0098
O=C(Cn1cnc2ccccc2c1=O)Nc1nnc(SCc2ccccc2)s1,i,i,-4,/,i,i,0.0089,0.0067,0.029,0.009*,0.021,?
CC(=O)c1c(NC(=O)c2ccccc2)[nH]c(-c2ccccc2)nc1=S,i,18*,15*,36*,i,i,?,0.052*,0.062*,0.052*,0.052*,0.054*
Cc1cccc(OC(C)C(=O)Nc2nccs2)c1 (stereo not drawn),i,i,-8,/,i,i,/,/,/,/,/,/
COc1ccc(NC(=O)c2cccnc2N2CCCC2)cc1,i,i,-8,/,i,i,?,0.005,0.031,0.008,0.019,0.011
S=c1[nH]nc(C2CCCCC2)n1/N=C/C=C/c1ccccc1,i,i,-4,7.7*,i,i,0.0068,0.037*,0.046*,0.034*,0.032*,0.031*
Cc1ccc(OCC(=O)Nc2ccc([N+](=O)[O-])cc2)cc1,i,i,-5,0.21,i,i,/,/,/,/,/,/
O=C1NC[C@@H](Cc2cccc3ccccc23)N(CCc2cc(C(F)(F)F)cc(C(F)(F)F)c2)C1=O,i,i,-5,-3.9*,i,i,0.0058,0.0045,0.025*,0.0071,0.016,0.0097
Cc1ccc(NC(=O)/C(=C/c2cccc([N+](=O)[O-])c2)NC(=O)C2CCCCC2)c(C)c1,i,i,-9,0.022,i,i,/,/,/,/,/,/
O=C(COc1ccc(F)cc1Br)Nc1ccccc1N1CCOCC1,/,/,/,/,/,i,/,/,/,/,/,/
CC(C)OCCCn1c(=S)[nH]c2ncccc2c1=O,i,i,-14,13*,i,i,0.017*,0.034*,0.031,0.016*,0.03*,0.012*
